Values belong to the compound of their own block, whether it stands above or below them. Activity calls are given as the source filed them. No cut-off for these calls is given here.
Key:
Liver microsomes [1] = assay: Metabolic stability in human liver microsomes assessed as retention time of metabolite at 50 uM by HPLC-UV analysis; assay type: ADME, Microsome
Outline: (§1)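 Pooled mixed-gender human liver microsomes (0.5 mg/mL protein) were incubated with 2 mM NADPH, 0.5 U/mL G-6-P-DH, 5 mM MgCl₂ and 5 mM G-6-P in 100 mM potassium phosphate pH 7.4. After 3 min preincubation at 37 °C, NADPH was added to start the reaction, which ran 60 min. Samples taken at 0, 15, 30, 45 and 60 min were quenched with ice-cold acetonitrile, then run on reversed-phase C18 HPLC (phosphate pH 6.5/acetonitrile gradient) with UV at 360 nm. Data are mean ± SD of three.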

CYP2D6 [2] = biological target: T1, CYP2D6 (Homo sapiens, UniProt P10635); assay: Activity at CYP2D6 in human liver microsomes using dextromethorphan as substrate at 50 uM preincubated for 3 mins prior to NADPH addition by HPLC-UV analysis relative to control; assay type: ADME, Microsome; settings: probe dextromethorphan, read-out: Activity
T1 sequence (P10635 whole entry): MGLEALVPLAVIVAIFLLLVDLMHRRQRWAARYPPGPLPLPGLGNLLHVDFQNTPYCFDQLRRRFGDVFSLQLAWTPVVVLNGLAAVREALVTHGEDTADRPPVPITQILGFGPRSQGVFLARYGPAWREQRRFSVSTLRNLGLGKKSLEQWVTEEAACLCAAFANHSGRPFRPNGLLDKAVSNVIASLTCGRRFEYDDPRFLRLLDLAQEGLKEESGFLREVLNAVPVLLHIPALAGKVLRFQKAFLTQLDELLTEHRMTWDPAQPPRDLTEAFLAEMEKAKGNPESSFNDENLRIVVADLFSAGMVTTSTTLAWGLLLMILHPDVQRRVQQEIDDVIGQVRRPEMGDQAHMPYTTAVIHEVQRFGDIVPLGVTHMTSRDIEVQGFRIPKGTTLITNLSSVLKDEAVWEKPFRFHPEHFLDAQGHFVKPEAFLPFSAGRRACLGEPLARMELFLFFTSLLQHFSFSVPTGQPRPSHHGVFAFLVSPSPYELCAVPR
Outline: (§2)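 Pooled mixed-gender human liver microsomes in 100 mM potassium phosphate (pH 7.4) with 5 mM MgCl₂, probe substrate at its Km-based level, and test compound. Final volume 100 µL. Preincubated 3 min at 37 °C, then started with 2 mM NADPH (final). Metabolite was read by HPLC-UV: 6β-hydroxytestosterone at 254 nm, 4-hydroxytriazolam at 260 nm, dextrorphan at 278 nm. Activity is given as % of control (100%), mean ± SD of three.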

CYP2D6 [3] = biological target: T1, CYP2D6; assay: Activity at CYP2D6 in human liver microsomes using dextromethorphan as substrate at 25 uM preincubated for 3 mins prior to NADPH addition by HPLC-UV analysis relative to control; assay type: ADME, Microsome; settings: probe dextromethorphan, read-out: Activity; outline: as §2
CYP2D6 [4] = biological target: T1, CYP2D6; assay: Activity at CYP2D6 in human liver microsomes using dextromethorphan as substrate at 12.5 uM preincubated for 3 mins prior to NADPH addition by HPLC-UV analysis relative to control; assay type: ADME, Microsome; settings: probe dextromethorphan, read-out: Activity; outline: as §2
CYP3A4 [5] = biological target: T2, CYP3A4 (Homo sapiens, UniProt P08684); assay: Activity at CYP3A4 in human liver microsomes using triazolam as substrate at 50 uM preincubated for 3 mins prior to NADPH addition by HPLC-UV analysis relative to control; assay type: ADME, Microsome; settings: probe triazolam, read-out: Activity; outline: as §2
T2 sequence (P08684 whole entry): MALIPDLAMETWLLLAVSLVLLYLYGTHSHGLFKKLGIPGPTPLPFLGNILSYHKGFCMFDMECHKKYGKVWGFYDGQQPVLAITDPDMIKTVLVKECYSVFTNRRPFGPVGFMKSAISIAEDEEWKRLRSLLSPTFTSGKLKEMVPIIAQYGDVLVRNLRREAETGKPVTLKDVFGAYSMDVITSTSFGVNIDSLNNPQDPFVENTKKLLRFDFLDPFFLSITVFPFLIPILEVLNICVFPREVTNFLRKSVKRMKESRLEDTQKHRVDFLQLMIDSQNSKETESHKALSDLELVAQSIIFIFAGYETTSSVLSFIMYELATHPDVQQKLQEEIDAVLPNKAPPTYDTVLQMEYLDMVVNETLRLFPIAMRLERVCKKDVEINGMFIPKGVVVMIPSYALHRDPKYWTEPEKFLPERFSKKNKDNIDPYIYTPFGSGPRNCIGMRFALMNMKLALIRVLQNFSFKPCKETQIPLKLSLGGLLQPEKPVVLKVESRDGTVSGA

CYP3A4 [6] = biological target: T2, CYP3A4; assay: Activity at CYP3A4 in human liver microsomes using triazolam as substrate at 25 uM preincubated for 3 mins prior to NADPH addition by HPLC-UV analysis relative to control; assay type: ADME, Microsome; settings: probe triazolam, read-out: Activity; outline: as §2
CYP3A4 [7] = biological target: T2, CYP3A4; assay: Activity at CYP3A4 in human liver microsomes using triazolam as substrate at 12.5 uM preincubated for 3 mins prior to NADPH addition by HPLC-UV analysis relative to control; assay type: ADME, Microsome; settings: probe triazolam, read-out: Activity; outline: as §2
CYP3A4 [8] = biological target: T2, CYP3A4; assay: Activity at CYP3A4 in human liver microsomes using testosterone as substrate at 25 uM preincubated for 3 mins prior to NADPH addition by HPLC-UV analysis relative to control; assay type: ADME, Microsome; settings: probe testosterone, read-out: Activity; outline: as §2
[9] = Half life in human liver microsomes at 50 uM preincubated for 3 mins prior to NADPH addition measured after 60 mins by HPLC analysis; assay type: ADME, Microsome; outline: as §1
[10] = Cytotoxicity against human MAGI cells by MTS assay; assay type: cell-based
[11] = tested on: Human immunodeficiency virus 1; assay: Antiviral activity against Human immunodeficiency virus 1 NL4-3 infected in human MAGI cells after 6 days by beta-galactosidase reporter gene assay; assay type: functional, organism-based; settings: Human immunodeficiency virus 1, NL4-3, MAGI, 144 h
Outline: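 MAGI cells carrying an LTR-β-galactosidase reporter were infected with HIV-1 in the presence of compound. After 6 days post-infection, cells were lysed and β-galactosidase activity was read by chemiluminescence. Values are means of three determinations.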

CYP3A4 [12] = biological target: T2, CYP3A4; assay: Activity at CYP3A4 in human liver microsomes using testosterone as substrate at 12.5 uM preincubated for 3 mins prior to NADPH addition by HPLC-UV analysis relative to control; assay type: ADME, Microsome; settings: probe testosterone, read-out: Activity; outline: as §2
Liver microsomes [13] = assay: Metabolic stability in human liver microsomes assessed as retention time of parent compound at 50 uM by HPLC-UV analysis; assay type: ADME, Microsome; outline: as §1
[14] = biological target: Human immunodeficiency virus type 1 integrase (Human immunodeficiency virus 1) (UniProt Q7ZJM1); assay: (§3) Inhibition of HIV-1 integrase strand transfer activity after 1 hr by ELISA
Chain of Human immunodeficiency virus type 1 integrase (Human immunodeficiency virus 1) (Q7ZJM1 as listed by the source): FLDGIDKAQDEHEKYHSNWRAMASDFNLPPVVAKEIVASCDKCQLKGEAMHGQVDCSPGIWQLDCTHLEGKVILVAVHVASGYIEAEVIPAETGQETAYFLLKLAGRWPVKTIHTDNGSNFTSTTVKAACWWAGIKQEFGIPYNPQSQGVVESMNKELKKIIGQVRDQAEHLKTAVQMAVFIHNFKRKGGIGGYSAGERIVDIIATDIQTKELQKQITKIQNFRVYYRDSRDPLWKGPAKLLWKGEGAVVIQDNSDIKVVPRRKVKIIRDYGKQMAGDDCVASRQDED
Outline: (§4)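 DNA substrate (20 nM final), serially diluted compound, and recombinant HIV-1 integrase were combined in 20 mM HEPES pH 7.5, 10 mM MgCl₂, 5% PEG, 0.1 mg/mL BSA, 5 mM DTT. The mix was moved to streptavidin plates for 1 h at room temperature, then washed with NaOH/NaCl/EDTA and Tris-EDTA. Detection antibody was applied for 1 h at 37 °C, followed by TMB for 10 min and absorbance at 450 nm.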

[15] = biological target: Human immunodeficiency virus type 1 integrase (Human immunodeficiency virus 1, UniProt Q7ZJM1); assay: as §3; outline: as §4
Chain of Human immunodeficiency virus type 1 integrase (Q7ZJM1 whole entry): as the sequence (Q7ZJM1 as listed by the source) above

Retention_time (Liver microsomes [1]): 9.1 min
activity at 50 µM (CYP2D6 [2]): 87%
activity at 25 µM (CYP2D6 [3]): 87%
activity at 12.5 µM (CYP2D6 [4]): 86%
activity at 50 µM (CYP3A4 [5]): 100%
activity at 25 µM (CYP3A4 [6]): 98%
activity at 12.5 µM (CYP3A4 [7]): 124%
activity at 25 µM (CYP3A4 [8]): 97%
half-life at 50 µM [9]: 2 h
EC50 [11]: 25.1 nM
EC90 [11]: 415 nM
activity at 12.5 µM (CYP3A4 [12]): 109%
Retention_time (Liver microsomes [13]): 10.48 min
SMILES: O=C(/C=C(\O)c1cc(Cc2ccc(F)cc2F)cn(Cc2ccccc2F)c1=O)C(=O)N[C@H]1CCC[C@@H]1O
CC50 [10]: 40400 nM

inhibition [14]: inactive
SMILES: O=C(/C=C(\O)c1cc(Cc2ccc(F)cc2F)cn(Cc2ccccc2F)c1=O)C(=O)N[C@@H]1CCC[C@@H]1O (racemic)

EC50 [11]: 42.2 nM
EC90 [11]: 871 nM
SMILES: O=C(/C=C(\O)c1cc(Cc2ccc(F)cc2F)cn(Cc2ccccc2F)c1=O)C(=O)N[C@@H]1CCC[C@H]1O
CC50 [10]: 137000 nM

IC50 [15]: 48 nM
SMILES: O=C(/C=C(\O)c1cc(Cc2ccc(F)cc2F)cn(Cc2ccccc2F)c1=O)C(=O)N[C@@H]1CCC[C@H]1O (racemic)

Source: ChEMBL document CHEMBL2401701, “Notable difference in anti-HIV activity of integrase inhibitors as a consequence of geometric and enantiomeric configurations” (Bioorg Med Chem Lett, 2013)
